The values below come from the EternaBench riboswitch data.

The data set relates to MS2 coat protein. Briefly: apparent Kd, MS2 coat protein; higher = weaker binding; RNA-MaP array; FMN 200 µM where present. Put shortly: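 Stalled E. coli RNA polymerase produced the designs on Illumina sequencing-chip clusters. SNAP-549-labelled MS2 coat protein was added from 0.7 or 1.5 nM, doubling to 3 µM, without and then with constant ligand, in 100 mM Tris-HCl pH 7.5, 80 mM KCl, 4 mM MgCl2, BSA, DTT, yeast tRNA and Tween-20. The apparent Kd is the median of filtered per-cluster fits of green signal normalised to red-channel RNA signal and control-cluster median Fmax.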

The mark [1] stands for this setting: designed as: ON switch for flavin mononucleotide, no ligand.
[2] abbreviates: ligand present: flavin mononucleotide, designed as: ON switch for flavin mononucleotide.
Setting [3] is: designed as: OFF switch for flavin mononucleotide, no ligand.
Where [4] appears, read: ligand present: flavin mononucleotide, designed as: OFF switch for flavin mononucleotide.

One may read the apparent Kd as a dissociation constant that holds for the conditions of the assay.

In the case of “GUAGCAUACCGAGGAUAUUCAGGGCGUGGAUAAACAUGAGGAUCACCCAUGUGGCGAAAGCCUAGGGAGAAGGCGGAAUGCUAC”, the “apparent Kd” value is 21.5 nM under setting [1] and 16.3 nM under setting [2].

On to “ACACAUGAGGAUCACCCAUGUAGCUGGCGUCUGUGCCAGCCACAGGAUAUACGGCAACACAAGCCGUAGAAGGGUGAUAAACAC”, for which the “apparent Kd” value reads like this: under setting [1], 85.3 nM; under setting [2], 36.5 nM.

Regarding “GCCUAGCCCAGGCCCACGGCAUCACAGGAUAUGCCGAUAACAUGAGGAUCACCCAUGUCAACUCCGCAGAAGGGUGAUAUCGUG”, the “apparent Kd” value by setting is: under setting [1], 174 nM; under setting [2], 28.8 nM.

With “UGGUACAUGGGAGGAUAUGGGUUGAUAACAUGAGGAUCACCCAUGUUAAAUAUGCCUCUUGGCAACUAGAAGGCCCAUGUACCU”, the “apparent Kd” value under setting [1] came out at 512 nM and the “apparent Kd” value under setting [2] is 41.8 nM.

Regarding “AUGCCGUGCAGAGCGCGACGGCGUACAUGAGGAUCACCCAUGUAGGAUAUACUACACAAAGUGUAGUAGAAGGACAUGCGACUG”, the “apparent Kd” value by setting is: under setting [3], 62 nM; under setting [4], 145 nM.

With “GUACCAUAUGAGAAGGCGAUCAUGAAACAUGAUCGAGGAUAUCAUGAAAACAUGAGGAUCACCCAUGUAUGGGUAUUAAGGUAC”, the “apparent Kd” value under setting [1] was found to be 61.4 nM and the “apparent Kd” value under setting [2] stood at 23.7 nM.

Regarding “AGAGACUUGGGAGGAUAUGCCUGAUGGACACGGGCAGAAGGCCCAAACAUGAGGAUCACCCAUGUAUCUAAGCCCUGGAAGGGC”, the “apparent Kd” value under setting [1] was found to be 310 nM and the “apparent Kd” value under setting [2] came to 20.6 nM.

Take “UUUUGACAUGAGGAUCACCCAUGUGAGGAUAUGAUGCGAUCGUCGAAAGACGAUAGCAUCAGAAGGCACAUAUG”: the “apparent Kd” value is 112 nM under setting [3] and 336 nM under setting [4].

For the sequence “GCGCAGUCAGGAUAUGCCGCUUGCGAUCACCGUUGGCAAAGGCAGAAGGGACAUGAGGAUCACCCAUGUGGCGC”, the “apparent Kd” value by setting is: under setting [3], 19.3 nM; under setting [4], 22.9 nM.

For the sequence “UUAUUUAUACAAGGAUAUCAAUUAUAUACAAUUCCUACAUGAGGAUCACCCAUGUUUUAUUUUUUUGAGAAGGUGUAUUGUCUG”, the “apparent Kd” value by setting is: under setting [1], 30.1 nM; under setting [2], 32.8 nM.

In the case of “UGAAACUACGAGAAGGACAUGUGGUCCUUCAGUUACAUGAGGAUCACCCAUGUAGGAUAUCGUAGUUUCAGGAUCGUGAGAUCG”, the “apparent Kd” value is, setting by setting: under setting [3], 34.7 nM; under setting [4], 10.4 nM.

For “AAAAAGGCAGGAUAUGCAUACACACAAAAAAAAAAACUGGGACAUGAGGAUCACCCAUGUAGAAGGGCCAAAAA”, the “apparent Kd” value amounted to 29.4 nM under setting [3] and 25.9 nM under setting [4].

Turning to “GUCCGGCGUGUAGGAUAUGGAUCCGAUUAGGAUCCAGAAGGACAUGAGGAUCACCCAUGUACAUGUAAACAGUCAUCACCGGAU”, the “apparent Kd” value runs as follows: under setting [3], 7.5 nM; under setting [4], 23.5 nM.

With “AUACUCAUGUAAGGAUAUGCAGCCGAAACGGCUGCAGAAGGUACUAUAAUACAUGAGGAUCACCCAUGUCAAAAUUAAAUAGUU”, the “apparent Kd” value under setting [1] worked out at 185 nM and the “apparent Kd” value under setting [2] is 31.7 nM.

Turning to “GUUAGUUAAGGAUAUACAGGGAGCCGCGGCGUCUCGCCGCAACAUGAGGAUCACCCAUGUAGAAGGUGGCCAUU”, the “apparent Kd” value under setting [3] is 150 nM and the “apparent Kd” value under setting [4] is 119 nM.

In the case of “GGAUCCAACACAGGAUAUGCUGGACUUUGUCCAGCAGAAGGGUGAAGAACAUGAGGAUCACCCAUGUGGAUCCAUAUAUUUAAC”, the “apparent Kd” value reads like this: under setting [1], 240 nM; under setting [2], 16.8 nM.

“GAAAAGUCAGGAUAUGCAGAUAAAAAAACGAAAAAAAAUCUGCAGAAGGGACAUGAGGAUCACCCAUGUAAAAG”: the “apparent Kd” value runs as follows: under setting [3], 35.3 nM; under setting [4], 74.6 nM.

With “CAAUUACAUGAGGAUCACCCAUGUCAGGAUAUGCGAAUUACCAGAUGAAACUUAAUAAGCAGAAGGGACUACAA”, the “apparent Kd” value is, setting by setting: under setting [3], 36.3 nM; under setting [4], 49.6 nM.

For the sequence “AUCAGCUCGUCAGGAUAUACGUCACUGCGUCAGCAGUGUCGUAAGAUCACAUGAGGAUCACCCAUGUAGAAGGGACGAGCUGAU”, the “apparent Kd” value under setting [3] came to 5.31 nM and the “apparent Kd” value under setting [4] was 5.49 nM.

On to “CGAUCGUUGCAGAAGGUUAUUUUUUUAACAAUUCUCUUAACAUGAGGAUCACCCAUGUUUUUGAUGAAGGAUAUGCAAGGGUCG”, for which the “apparent Kd” value came out at 5.76 nM under setting [3] and 5.5 nM under setting [4].

Regarding “GUCCGAAGGGAGAAGGGCUAGGAGGUCCAGCUUAUGUGUGUUGCAACAUGAGGAUCACCCAUGUAGCAGGAUAUCCCUCGUACA”, the “apparent Kd” value reads like this: under setting [3], 44.5 nM; under setting [4], 333 nM.

“CCGGAAAUACAGGAUAUAGGAGUCGAUAGACUCCUAGAAGGGUAUACAUGAGGAUCACCCAUGUUCCUUACCGG”: the “apparent Kd” value by setting is: under setting [3], 45.9 nM; under setting [4], 50.1 nM.

Take “CUGAGGUCAGGAUAUGCAUGGCGGGACUUGCGUCGUGGCGUGCAGAAGGGACAUGAGGAUCACCCAUGUGGAGA”: the “apparent Kd” value reads like this: under setting [3], 88.5 nM; under setting [4], 203 nM.

As to “AGCUACGUUUCGUAGCAGUGUCAUCGAGAAGGCUCAGAUACAUGAGGAUCACCCAUGUUAACAUGGGAGGAUAUCGAUGAUACA”, the “apparent Kd” value was 65.3 nM under setting [1] and 8.4 nM under setting [2].

On to “CUAGUAUAUCAGGAUAUGAUUUUGUGUAGUUGGUCAGAAGGGAUGACAUGAGGAUCACCCAUGUUAAGGGAUGA”, for which the “apparent Kd” value is 94.2 nM under setting [3] and 108 nM under setting [4].

For the sequence “GCCAUCGCAUGAGGAUAUGCUCCCGUUUCGGGAGCAGAAGGCAUGUCAUAAGACAUGAGGAUCACCCAUGUAGUUUAGAUGGCA”, the “apparent Kd” value is, setting by setting: under setting [1], 234 nM; under setting [2], 11.1 nM.

For the sequence “CUUAGACAUGAGGAUCACCCAUGUGAGGAUAUGAUGCGAUCGUCGAAAGACGAUAGCAUCAGAAGGCACAUAUG”, the “apparent Kd” value reads like this: under setting [3], 132 nM; under setting [4], 301 nM.

Take “GAUCAACAUGAGGAUCACCCAUGUGAGGAUAUGUAUCAUAGAUCUUCGGAUCUAUGAUACAGAAGGCAUGUGGA”: the “apparent Kd” value is, setting by setting: under setting [3], 204 nM; under setting [4], 46.5 nM.

For the sequence “UUAAAUCAUGUAGGAUAUGCAUGGCGAAGCUACGCAGAAGGACAUGAGGAUCACCCAUGUUAUAGCUACCCAGUUAGGUGGCAA”, the “apparent Kd” value under setting [3] stood at 82.2 nM and the “apparent Kd” value under setting [4] amounted to 189 nM.

With “GCCUCAUAGUAGAAGGGACUUAGACAGUUAAGCAUCUUGUACAAUUAACAUGAGGAUCACCCAUGUCAGGAUAUACUAAGAGGC”, the “apparent Kd” value under setting [3] came out at 8.02 nM and the “apparent Kd” value under setting [4] came to 9.49 nM.

In the case of “AUUAGGUAAGGAUAUACAUGAGGAUCACCCAUGUAGGUUAACGCAACCGGGUCCGGCUGUAGAAGGUGCAACGU”, the “apparent Kd” value under setting [3] stood at 32.5 nM and the “apparent Kd” value under setting [4] was 32.6 nM.

On to “UGGUACUAGGGAGGAUAUGGGAAGAUACAUGAGGAUCACCCAUGUUUAAGAAUGCCGAGAGGCAACUAGAAGGCCCUAGGACCU”, for which the “apparent Kd” value worked out at 434 nM under setting [1] and 18.5 nM under setting [2].

“UCGGCGCGAGGAUAUACGUUUGCUUUUUUUCGUUUUUGUGUACAUGAGGAUCACCCAUGUAGAAGGCGCGCCGC”: the “apparent Kd” value reads like this: under setting [3], 15.2 nM; under setting [4], 22.4 nM.

As for “AGAUUUGUACAUGAGGAUCACCCAUGUUAAUAGGUGUUUGUCAGAAGGCAUUAAGAGAGAAUUAAUGAGGAUAUGAAGUUUCAU”, the “apparent Kd” value under setting [1] is 59.2 nM and the “apparent Kd” value under setting [2] amounted to 36.2 nM.

For “CCUCUACAUGAGGAUCACCCAUGUGAGGAUAUAAGAUUGCGGAUUCCGCACUACGGUCUUAGAAGGCGCGUGGA”, the “apparent Kd” value amounted to 19 nM under setting [3] and 38.1 nM under setting [4].

On to “UUGACAUUCAAGAAGGGUCACUCUACAUGAGGAUCACCCAUGUCUAUGGACAGGAUAUUGAUCGUCACCUGGUUAGCUUUCGGU”, for which the “apparent Kd” value stood at 770 nM under setting [1] and 19 nM under setting [2].

“AUCCCGAUAGUAGGAUAUUUCUGCAGUUGUGGUUAGAUCGCCCUACAUGAGGAUCACCCAUGUAGAGAGAAGGACUGUGGUUAU”: the “apparent Kd” value is, setting by setting: under setting [3], 5.7 nM; under setting [4], 8.54 nM.

In the case of “GCUUCGGCAGGAUAUACAUGAGGAUCACCCAUGUUGAAGUUGAAGAUCUUCGGCUUCGGUAGAAGGGUUGAAGU”, the “apparent Kd” value under setting [3] was 38 nM and the “apparent Kd” value under setting [4] turned out to be 32.1 nM.

With “GGAGGACAUGAGGAUCACCCAUGUGGAUGGGCGCUAGGAUAUGCGAGAGGAUGGAGAGAAGCAGAAGGAGUGGGUU”, the “apparent Kd” value by setting is: under setting [1], 150 nM; under setting [2], 107 nM.

Turning to “UCAUACGGUGAGGAUAUCUCCACUAAAGUGUGUAGAGAAGGCGCUACAUGAGGAUCACCCAUGUUUAUGGGCAG”, the “apparent Kd” value by setting is: under setting [3], 376 nM; under setting [4], 117 nM.

With “CCGAAACCUCAGAAGGACCACAUGAGGAUCACCCAUGUCAAGCAAAACGGUAGGAUAUGAGGGAAAAGUCGGUGUACCCGACAG”, the “apparent Kd” value is 8.93 nM under setting [1] and 5.76 nM under setting [2].

As to “CACUGCAAUGUAGGAUAUCGACUGGAUAACAGUCGAGAAGGACAUGAGGAUCACCCAUGUACUUUGAGUGAAUAAUAAGCAGUG”, the “apparent Kd” value is 16.5 nM under setting [3] and 59.7 nM under setting [4].

For the sequence “CGCUAGGAUGGGUCUAAUGGACCACAGGAUAUGCUUGUACAUGAGGAUCACCCAUGUAAUAUUGUGCAGAAGGGUGGAUUCGCG”, the “apparent Kd” value under setting [1] was 76 nM and the “apparent Kd” value under setting [2] was 10.9 nM.

Turning to “CAGGUAGACUGAGGAUAUACAAUAAACAGCUAGUCUAUCUAGCUGCCCACAUGAGGAUCACCCAUGUAGAAGGCAGUCUGCCUG”, the “apparent Kd” value turned out to be 18.1 nM under setting [3] and 52.5 nM under setting [4].

As for “AUUAAUAAGUAGAAGGACGGAGAGUAUGAAGUCGUAGGAUAUACAUAAGACAUGAGGAUCACCCAUGUAUGUAUUUUGGGUAUG”, the “apparent Kd” value worked out at 12.9 nM under setting [3] and 12.9 nM under setting [4].

For the sequence “UGAGCCGGCACUGAGGAUAUUCAUAUUAAAACAUGAGGAUCACCCAUGUAGGCCAGAAGGCCUUGGGAGAAGGCAGGUCGGCUCA”, the “apparent Kd” value is, setting by setting: under setting [1], 403 nM; under setting [2], 20.6 nM.

Regarding “UUAAAUCAUGUAGGAUAUGCAUGGCGAAGCUACGCAGAAGGACAUGAGGAUCACCCAUGUUAUAGCUACCCGUUACGGUGGCAA”, the “apparent Kd” value under setting [3] is 89.1 nM and the “apparent Kd” value under setting [4] was determined as 239 nM.

In the case of “GGAAUCUGUGUCACUCCAUUGACAUGAGGAUCACCCAUGUCGCAGGAUAUCAGGCGCGGAGCGACUGAGAAGGGCGACUCGCGG”, the “apparent Kd” value stood at 86.4 nM under setting [3] and 50.5 nM under setting [4].
